Activity calls are given as the source filed them. The calls are words filed in the database; no cut-off is given here.
Columns and labels:
HCC 2998 = experiment: Cytotoxicity against human HCC2998 cells after 48 hrs by SRB assay; format: functional; conditions: HCC 2998, 48 h
How it was run: (§1)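 NCI-60 panel; cells grown in RPMI 1640 with 5% FBS and 2 mM L-glutamine, plated at 5000–40 000 cells/well by doubling time, preincubated 24 h (37 °C, 5% CO2). Drug added at five concentrations, 1-log steps from 10−4 to 10−8 M, for 48 h. Fixed with TCA, stained with 0.4% SRB, absorbance read at 515 nm. Percent growth computed against time-zero and untreated controls; GI50, TGI and LC50 derived.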

COLO 205 = experiment: Cytotoxicity against human COLO205 cells after 48 hrs by SRB assay; format: functional; conditions: COLO 205, 48 h; how it was run: as §1
BT-549 = experiment: Cytotoxicity against human BT549 cells after 48 hrs by SRB assay; format: functional; conditions: BT-549, 48 h; how it was run: as §1
[1] = biological target: Ephrin type-A receptor 2 (Homo sapiens) (UniProt P29317); experiment: Inhibition of human EPHA2 at 0.5 uM relative to control
Sequence of Ephrin type-A receptor 2 (Homo sapiens) (P29317 whole entry): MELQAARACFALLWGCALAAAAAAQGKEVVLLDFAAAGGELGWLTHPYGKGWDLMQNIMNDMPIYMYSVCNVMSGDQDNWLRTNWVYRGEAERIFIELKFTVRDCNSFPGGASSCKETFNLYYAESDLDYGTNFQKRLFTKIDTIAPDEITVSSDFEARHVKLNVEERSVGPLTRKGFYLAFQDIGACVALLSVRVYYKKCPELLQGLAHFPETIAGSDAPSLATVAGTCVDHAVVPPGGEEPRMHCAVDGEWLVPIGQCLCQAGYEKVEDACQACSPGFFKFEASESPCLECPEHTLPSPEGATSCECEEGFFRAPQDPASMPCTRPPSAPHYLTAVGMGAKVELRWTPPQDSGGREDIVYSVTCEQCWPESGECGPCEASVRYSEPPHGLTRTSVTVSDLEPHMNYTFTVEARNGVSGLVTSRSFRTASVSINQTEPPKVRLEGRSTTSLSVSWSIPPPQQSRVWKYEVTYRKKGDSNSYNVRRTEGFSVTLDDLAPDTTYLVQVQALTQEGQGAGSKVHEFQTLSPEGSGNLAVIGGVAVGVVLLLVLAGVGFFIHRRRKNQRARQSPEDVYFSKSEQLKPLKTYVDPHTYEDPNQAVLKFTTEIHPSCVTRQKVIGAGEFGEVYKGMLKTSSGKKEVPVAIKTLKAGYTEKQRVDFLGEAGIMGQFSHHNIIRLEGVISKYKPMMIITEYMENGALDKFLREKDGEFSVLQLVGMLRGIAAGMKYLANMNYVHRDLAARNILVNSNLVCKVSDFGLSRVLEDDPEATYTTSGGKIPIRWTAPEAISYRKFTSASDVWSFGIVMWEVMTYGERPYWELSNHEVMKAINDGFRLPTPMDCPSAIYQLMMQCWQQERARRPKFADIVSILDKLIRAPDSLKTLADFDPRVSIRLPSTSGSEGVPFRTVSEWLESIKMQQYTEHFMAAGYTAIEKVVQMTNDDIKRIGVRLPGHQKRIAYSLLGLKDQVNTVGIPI

SF-295 = experiment: Cytotoxicity against human SF295 cells after 48 hrs by SRB assay; format: functional; conditions: SF-295, 48 h; how it was run: as §1
[2] = biological target: Fibroblast growth factor receptor 1 (Homo sapiens) (UniProt P11362); experiment: Inhibition of human FGFR1 at 0.5 uM relative to control
Sequence of Fibroblast growth factor receptor 1 (Homo sapiens) (P11362 22-822 limits assumed): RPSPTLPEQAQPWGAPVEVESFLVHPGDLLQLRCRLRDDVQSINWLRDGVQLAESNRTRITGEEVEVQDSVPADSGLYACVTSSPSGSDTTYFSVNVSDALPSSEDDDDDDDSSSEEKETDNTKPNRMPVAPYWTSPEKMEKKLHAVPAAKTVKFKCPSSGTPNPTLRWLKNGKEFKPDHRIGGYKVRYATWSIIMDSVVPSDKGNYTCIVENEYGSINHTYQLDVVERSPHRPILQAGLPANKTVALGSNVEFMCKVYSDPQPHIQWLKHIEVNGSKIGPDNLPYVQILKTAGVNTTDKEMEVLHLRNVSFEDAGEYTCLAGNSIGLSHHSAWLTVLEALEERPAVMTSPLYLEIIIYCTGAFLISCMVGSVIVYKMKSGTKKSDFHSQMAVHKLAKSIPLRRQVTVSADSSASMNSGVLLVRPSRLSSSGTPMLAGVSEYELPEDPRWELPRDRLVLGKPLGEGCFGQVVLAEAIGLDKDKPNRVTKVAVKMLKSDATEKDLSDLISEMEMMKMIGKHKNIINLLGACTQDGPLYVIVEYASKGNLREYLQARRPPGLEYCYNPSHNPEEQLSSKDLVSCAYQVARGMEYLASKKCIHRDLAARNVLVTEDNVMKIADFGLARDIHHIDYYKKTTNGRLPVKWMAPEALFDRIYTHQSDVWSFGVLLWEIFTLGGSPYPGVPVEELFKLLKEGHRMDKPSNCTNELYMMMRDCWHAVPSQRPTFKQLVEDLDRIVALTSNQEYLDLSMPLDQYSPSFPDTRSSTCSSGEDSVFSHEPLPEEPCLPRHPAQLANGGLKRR

SK-MEL-5 = experiment: Cytotoxicity against human SK-MEL-5 cells after 48 hrs by SRB assay; format: functional; conditions: SK-MEL-5, 48 h; how it was run: as §1
PC-3 = experiment: Cytotoxicity against human PC3 cells after 48 hrs by SRB assay; format: functional; conditions: PC-3, 48 h; how it was run: as §1
SR = experiment: Cytotoxicity against human SR cells after 48 hrs by SRB assay; format: functional; how it was run: as §1
[3] = biological target: Ephrin type-A receptor 7 (Homo sapiens) (UniProt Q15375); experiment: Inhibition of human EPHA7 at 0.5 uM relative to control
[4] = biological target: Tyrosine-protein kinase HCK (Homo sapiens) (UniProt P08631); experiment: Inhibition of human HCK at 0.5 uM relative to control
Sequence of Tyrosine-protein kinase HCK (Homo sapiens) (P08631 2-526 limits assumed): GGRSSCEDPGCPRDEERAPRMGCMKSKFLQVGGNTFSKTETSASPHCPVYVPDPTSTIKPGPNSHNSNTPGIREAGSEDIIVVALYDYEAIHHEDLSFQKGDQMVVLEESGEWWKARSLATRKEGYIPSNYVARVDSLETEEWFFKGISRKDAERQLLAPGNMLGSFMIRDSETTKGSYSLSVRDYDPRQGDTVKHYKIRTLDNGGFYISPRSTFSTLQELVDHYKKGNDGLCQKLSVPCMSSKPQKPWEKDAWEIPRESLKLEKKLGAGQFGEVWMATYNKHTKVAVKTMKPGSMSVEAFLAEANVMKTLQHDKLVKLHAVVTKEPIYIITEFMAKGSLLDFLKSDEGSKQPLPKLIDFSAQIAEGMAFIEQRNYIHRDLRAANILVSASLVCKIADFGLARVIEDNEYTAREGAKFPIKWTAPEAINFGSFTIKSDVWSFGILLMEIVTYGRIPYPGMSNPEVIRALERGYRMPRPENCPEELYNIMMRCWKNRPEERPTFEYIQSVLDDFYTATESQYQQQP

[5] = biological target: TRAF2 and NCK-interacting protein kinase (Homo sapiens) (UniProt Q9UKE5); experiment: Inhibition of human TNIK at 0.5 uM relative to control
IGROV-1 = experiment: Cytotoxicity against human IGROV1 cells after 48 hrs by SRB assay; format: functional; conditions: IGROV-1, 48 h; how it was run: as §1
Hs-578T = experiment: Cytotoxicity against human Hs 578T cells after 48 hrs by SRB assay; format: functional; how it was run: as §1
SF-268 = experiment: Cytotoxicity against human SF268 cells after 48 hrs by SRB assay; format: functional; conditions: SF-268, 48 h; how it was run: as §1
A-431 = experiment: Growth inhibition of human A431 cells at 10 uM after 72 hrs by CellTiter-Glo assay relative to control; format: functional; conditions: A-431, 72 h, read-out: GI
How it was run: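 A431 cells seeded at 2000–4000 cells/well and treated with 10 μM final compound, 0.1% DMSO, for 72 h at 37 °C, 5% CO2. Viability read by CellTiter-Glo. Inhibition ratio = 1 − Vsample/Vvehicle control; triplicate.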

TK-10 = experiment: Cytotoxicity against human TK10 cells after 48 hrs by SRB assay; format: functional; conditions: TK-10, 48 h
How it was run: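 NCI-60 panel, five doses at 1-log steps from 10−4 to 10−8 M. Cells grown in RPMI 1640 with 5% FBS and 2 mM L-glutamine, seeded at 5000–40 000 cells/well and preincubated 24 h. Tz plates were TCA-fixed at drug addition. Drug exposure 48 h at 37 °C, then TCA fixation, 0.4% SRB stain and absorbance at 515 nm. GI50 taken from percent growth relative to Tz and control.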

M14 = experiment: Cytotoxicity against human M14 cells after 48 hrs by SRB assay; format: functional; conditions: M14, 48 h; how it was run: as §1
[6] = Potency index, ratio of sunitinib GI50 to test compound GI50 for human CNS cancer cells; format: functional, CNS cancer cell
How it was run: (§2)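 GI50 is the concentration giving 50% reduction in net protein increase relative to control. Potency index is the reference-drug GI50 divided by the test-compound GI50.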

Homo sapiens = species: Homo sapiens; experiment: Inhibition of human DDR at 0.5 uM relative to control
[7] = Potency index, ratio of sunitinib GI50 to test compound GI50 for human non-small cell lung cancer cells; format: functional
HUVEC = experiment: Growth inhibition of HUVEC after 72 hrs by CellTiter-Glo assay; format: functional, cell-based; conditions: Homo sapiens
How it was run: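 Cells in exponential phase seeded at 2000–4000 cells/well, then exposed 72 h at 37 °C, 5% CO2 with 0.1% final DMSO. Single-point screen at 10 μM final. […] Read-out was CellTiter-Glo luminescence.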

OVCAR-5 = experiment: Cytotoxicity against human OVCAR5 cells after 48 hrs by SRB assay; format: functional; conditions: OVCAR-5, 48 h; how it was run: as §1
[8] = biological target: Fibroblast growth factor receptor 2 (Homo sapiens) (UniProt P21802); experiment: Inhibition of human FGFR2 at 0.5 uM relative to control
Sequence of Fibroblast growth factor receptor 2 (Homo sapiens) (P21802 22-821 limits assumed): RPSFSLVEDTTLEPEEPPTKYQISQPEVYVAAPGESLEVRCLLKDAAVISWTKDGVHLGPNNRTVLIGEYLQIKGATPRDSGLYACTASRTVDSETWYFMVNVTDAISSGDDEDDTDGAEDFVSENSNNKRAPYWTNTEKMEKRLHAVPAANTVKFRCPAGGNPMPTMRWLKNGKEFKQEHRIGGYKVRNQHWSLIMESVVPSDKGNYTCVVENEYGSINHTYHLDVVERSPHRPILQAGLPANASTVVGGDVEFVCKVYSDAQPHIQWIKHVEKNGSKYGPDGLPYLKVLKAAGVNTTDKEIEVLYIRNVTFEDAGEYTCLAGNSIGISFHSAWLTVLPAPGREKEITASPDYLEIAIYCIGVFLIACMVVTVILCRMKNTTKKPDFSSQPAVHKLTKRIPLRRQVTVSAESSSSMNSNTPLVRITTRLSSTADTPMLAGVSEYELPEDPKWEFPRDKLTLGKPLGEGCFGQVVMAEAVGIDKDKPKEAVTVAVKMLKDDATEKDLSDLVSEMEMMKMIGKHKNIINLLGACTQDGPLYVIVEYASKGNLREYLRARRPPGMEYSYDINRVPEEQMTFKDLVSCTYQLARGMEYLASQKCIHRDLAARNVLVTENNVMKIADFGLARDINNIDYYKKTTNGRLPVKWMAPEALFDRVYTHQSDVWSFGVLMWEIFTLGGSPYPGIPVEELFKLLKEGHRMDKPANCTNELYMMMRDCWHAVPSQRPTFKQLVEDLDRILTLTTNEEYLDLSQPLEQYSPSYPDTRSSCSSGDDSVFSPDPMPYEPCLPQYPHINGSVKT

Malme-3M = experiment: Cytotoxicity against human MALME-3M cells after 48 hrs by SRB assay; format: functional; how it was run: as §1
OVCAR-4 = experiment: Cytotoxicity against human OVCAR4 cells after 48 hrs by SRB assay; format: functional; conditions: OVCAR-4, 48 h; how it was run: as §1
[9] = biological target: Mitogen-activated protein kinase kinase kinase 7 (Homo sapiens) (UniProt O43318); experiment: Inhibition of human TAK1 at 0.5 uM relative to control
Sequence of Mitogen-activated protein kinase kinase kinase 7 (Homo sapiens) (O43318 whole entry, looked up): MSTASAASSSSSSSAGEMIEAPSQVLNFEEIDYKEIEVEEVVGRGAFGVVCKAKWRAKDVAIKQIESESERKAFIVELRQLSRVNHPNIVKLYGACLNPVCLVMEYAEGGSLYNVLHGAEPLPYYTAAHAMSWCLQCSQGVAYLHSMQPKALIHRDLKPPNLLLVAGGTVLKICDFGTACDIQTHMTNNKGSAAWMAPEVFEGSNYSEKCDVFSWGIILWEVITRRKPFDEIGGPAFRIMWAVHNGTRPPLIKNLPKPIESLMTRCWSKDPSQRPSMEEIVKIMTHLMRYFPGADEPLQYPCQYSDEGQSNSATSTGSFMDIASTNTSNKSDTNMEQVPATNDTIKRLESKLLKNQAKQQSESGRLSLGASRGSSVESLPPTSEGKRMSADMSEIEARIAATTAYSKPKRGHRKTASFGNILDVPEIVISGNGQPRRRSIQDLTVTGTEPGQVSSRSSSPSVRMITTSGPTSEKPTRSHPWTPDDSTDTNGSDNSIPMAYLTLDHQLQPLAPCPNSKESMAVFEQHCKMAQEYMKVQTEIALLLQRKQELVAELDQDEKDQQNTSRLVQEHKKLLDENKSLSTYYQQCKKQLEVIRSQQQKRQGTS

[10] = Potency index, ratio of sunitinib GI50 to test compound GI50 for human ovarian cancer cells; format: functional, Ovarian cancer cell
NCI/ADR-RES = experiment: Potency index, ratio of sunitinib GI50 to test compound GI50 for human NCI-ADR-RES cells; format: functional; how it was run: as §2
[11] = biological target: Vascular endothelial growth factor receptor 1 (Homo sapiens) (UniProt P17948); experiment: Inhibition of human Flt1 at 0.5 uM relative to control
Sequence of Vascular endothelial growth factor receptor 1 (Homo sapiens) (P17948 whole entry): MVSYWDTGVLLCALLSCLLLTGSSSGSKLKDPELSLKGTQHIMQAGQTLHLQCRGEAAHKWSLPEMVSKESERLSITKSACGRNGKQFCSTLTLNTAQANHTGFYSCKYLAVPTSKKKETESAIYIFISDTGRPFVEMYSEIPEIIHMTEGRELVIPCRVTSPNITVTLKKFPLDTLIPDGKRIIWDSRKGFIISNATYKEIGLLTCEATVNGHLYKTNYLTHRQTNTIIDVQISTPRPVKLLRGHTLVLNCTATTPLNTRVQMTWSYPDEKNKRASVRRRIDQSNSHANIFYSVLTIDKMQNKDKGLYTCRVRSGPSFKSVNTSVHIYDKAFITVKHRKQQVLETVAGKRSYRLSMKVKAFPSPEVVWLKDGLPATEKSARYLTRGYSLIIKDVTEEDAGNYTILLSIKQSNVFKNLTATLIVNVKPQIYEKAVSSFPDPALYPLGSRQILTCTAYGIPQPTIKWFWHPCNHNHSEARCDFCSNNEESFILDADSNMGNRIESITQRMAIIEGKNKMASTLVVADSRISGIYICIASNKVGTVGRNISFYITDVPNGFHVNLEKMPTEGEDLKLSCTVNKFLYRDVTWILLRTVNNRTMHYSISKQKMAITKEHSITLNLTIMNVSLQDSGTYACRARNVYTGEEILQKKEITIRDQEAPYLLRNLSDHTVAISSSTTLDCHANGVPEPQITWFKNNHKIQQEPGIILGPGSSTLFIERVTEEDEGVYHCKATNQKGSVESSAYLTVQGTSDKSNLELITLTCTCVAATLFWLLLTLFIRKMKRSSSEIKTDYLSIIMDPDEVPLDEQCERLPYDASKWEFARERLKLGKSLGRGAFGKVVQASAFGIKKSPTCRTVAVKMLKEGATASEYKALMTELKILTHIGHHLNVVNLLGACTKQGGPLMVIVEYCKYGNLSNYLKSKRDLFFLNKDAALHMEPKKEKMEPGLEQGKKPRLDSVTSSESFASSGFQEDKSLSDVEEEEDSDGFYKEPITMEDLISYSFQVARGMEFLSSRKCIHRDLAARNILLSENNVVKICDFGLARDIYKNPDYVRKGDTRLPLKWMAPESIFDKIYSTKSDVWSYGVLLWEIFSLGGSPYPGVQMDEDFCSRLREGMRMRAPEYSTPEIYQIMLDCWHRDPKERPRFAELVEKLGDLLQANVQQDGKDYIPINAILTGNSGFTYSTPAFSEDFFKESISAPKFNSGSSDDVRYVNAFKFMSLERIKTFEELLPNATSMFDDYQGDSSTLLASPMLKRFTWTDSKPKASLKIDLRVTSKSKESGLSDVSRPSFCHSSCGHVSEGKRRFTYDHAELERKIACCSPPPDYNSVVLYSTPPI

NCI-H322M = experiment: Cytotoxicity against human NCI-H322M cells after 48 hrs by SRB assay; format: functional; how it was run: as §1
[12] = read-out: LC50 (the source's name)

With `COc1cc2ncnc(Oc3ccc(NC(=O)Nc4ccc(CN5CCOCC5)c(C(F)(F)F)c4)c4ccccc34)c2cc1OC` the GI50 (HCC 2998) was 5.25 µM, the TGI (HCC 2998) was 20.9 µM and the CC50 (HCC 2998; [12]) was 75.9 µM. The GI50 (COLO 205) was 0.38 µM, the TGI (COLO 205) was 3.39 µM and the CC50 (COLO 205; [12]) was > 100 µM. For the same molecule, the GI50 (BT-549) was 1.15 µM, the TGI (BT-549) was 7.41 µM and the CC50 (BT-549; [12]) was 34.7 µM. The inhibition [1] was “Active”, the GI50 (SF-295) was 1.23 µM and the TGI (SF-295) was 6.03 µM. The CC50 (SF-295; [12]) was 30.9 µM, the inhibition [2] was > 96% and the GI50 (SK-MEL-5) was 0.45 µM. It also gave a TGI (SK-MEL-5) of 2.69 µM, a CC50 (SK-MEL-5; [12]) of 17 µM and a GI50 (PC-3) of 1.78 µM. The TGI (PC-3) was 12.6 µM, the CC50 (PC-3; [12]) was > 100 µM and the GI50 (SR) was 0.69 µM. The TGI (SR) was 5.37 µM, the CC50 (SR; [12]) was > 100 µM and the inhibition [3] was “Active”. The inhibition [4] was “Active”, the inhibition [5] was “Active” and the GI50 (IGROV-1) was 0.52 µM. The TGI (IGROV-1) was 3.63 µM, the CC50 (IGROV-1; [12]) was > 100 µM and the GI50 (Hs-578T) was 1.12 µM. The TGI (Hs-578T) was 9.33 µM, the CC50 (Hs-578T; [12]) was > 100 µM and the GI50 (SF-268) was 0.46 µM. It also gave a TGI (SF-268) of 15.8 µM, a CC50 (SF-268; [12]) of 79.4 µM and an inhibition of growth at 10 µM (A-431) of 57.7%. The GI50 (TK-10) was 0.38 µM, the TGI (TK-10) was 5.89 µM and the CC50 (TK-10; [12]) was 35.5 µM. It also gave a GI50 (M14) of 0.95 µM, a TGI (M14) of 4.57 µM and a CC50 (M14; [12]) of 26.9 µM. For the same molecule, the RatioGI50 [6] was 1.1 - 3.7, the inhibition (Homo sapiens) was “Active” and the RatioGI50 [7] was 5 - 7.7. It also gave an IC50 (HUVEC) of 0.63 µM, a GI50 (OVCAR-5) of 1.07 µM and a TGI (OVCAR-5) of 10.5 µM. For the same molecule, the CC50 (OVCAR-5; [12]) was > 100 µM, the inhibition [8] was > 96% and the GI50 (Malme-3M) was 0.3 µM. The TGI (Malme-3M) was 1.55 µM, the CC50 (Malme-3M; [12]) was 5.75 µM and the GI50 (OVCAR-4) was 0.12 µM. For the same molecule, the TGI (OVCAR-4) was 10.5 µM, the CC50 (OVCAR-4; [12]) was 35.5 µM and the inhibition [9] was “Active”. The RatioGI50 [10] was 5 - 7.7, the RatioGI50 (NCI/ADR-RES) was 6.9 and the inhibition [11] was “Active”. It also gave a GI50 (NCI-H322M) of 0.56 µM, a TGI (NCI-H322M) of 15.1 µM and a CC50 (NCI-H322M; [12]) of 93.3 µM.

— ChEMBL document CHEMBL4028913, “Discovery of Novel Potent VEGFR-2 Inhibitors Exerting Significant Antiproliferative Activity against Cancer Cell Lines” (J Med Chem, 2018)
